Source: ChEMBL document CHEMBL1125797, “Synthesis, characterization and myocardial uptake of cationic bis(arene)technetium(I) complexes” (J Med Chem, 1991)

How the values were obtained:
Rattus norvegicus [1] = species on record: Rattus norvegicus; assay: (§1) The compound was tested for the plasma binding in rat; assay type: ADME, organism-based
[2] = (§2) Biodistribution of compound in rat muscle after 5 min of administration.; assay type: ADME, organism-based, Muscle tissue; details: in vivo
Procedure, shortened: (§3)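 Female Sprague-Dawley rats (150–200 g) received the complex in normal saline (~12.5 μCi/mL) through a lateral tail vein at ~25 μCi/kg. Rats were killed by cervical dislocation 5 min after injection. Tissues were washed with saline, blotted, weighed and γ-counted to give percent injected dose/g tissue.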

Rattus norvegicus [3] = assay: Biodistribution of compound in rat kidney after 5 min of administration.; assay type: ADME, organism-based; details: in vivo; procedure, shortened: as §3
Rattus norvegicus [4] = assay: Biodistribution of compound in rat blood after 5 min of administration.; assay type: ADME, organism-based; details: in vivo; procedure, shortened: as §3
Rattus norvegicus [5] = assay: Biodistribution of compound in rat lung after 5 min of administration.; assay type: ADME, organism-based; details: in vivo; procedure, shortened: as §3
Rattus norvegicus [6] = assay: Biodistribution of compound in rat liver after 5 min of administration.; assay type: ADME, organism-based; details: in vivo; procedure, shortened: as §3
[7] = Plasma protein binding (human); assay type: ADME, cell-free
Procedure, shortened: (§4)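 Test substance (0.02 mL) was added to 1.0 mL of heparinized fresh human plasma and incubated about 15 min. Duplicate samples were passed through Sephadex G-25 desalting columns by centrifugation. Eluate and gel were γ-counted for 1 min or to 1% σ error. % bound = net cpm eluate / net cpm (eluate + gel) × 100.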

Rattus norvegicus [8] = assay: Biodistribution of compound in rat brain after 5 min of administration; assay type: ADME, organism-based; details: in vivo
Rattus norvegicus [9] = assay: Biodistribution of compound in rat heart after 5 min of administration.; assay type: ADME, organism-based; details: in vivo; procedure, shortened: as §3
Rattus norvegicus [10] = assay: as §2; assay type: ADME, organism-based, Muscle tissue; details: in vivo; procedure, shortened: as §3
Rattus norvegicus [11] = assay: Biodistribution of compound in rat kidney after 5 min of administration; assay type: ADME, organism-based; details: in vivo
Procedure, shortened: as §3, with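 “the 99mTc” for “the”, “via” for “through”, “They” for “Rats”, “γ-counted, and the read-out was” for “γ-counted to give”, “dose per g” for “dose/g”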

Rattus norvegicus [12] = assay: Biodistribution of compound in rat liver after 5 min of administration; assay type: ADME, organism-based; details: in vivo
Procedure, shortened: as §3, with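 “the 99mTc” for “the”, “via” for “through”, “They” for “Rats”, “γ-counted, and the read-out was” for “γ-counted to give”, “dose per g” for “dose/g”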

Rattus norvegicus [13] = assay: (§5) Biodistribution of compound in rat muscle after 5 min of administration; assay type: ADME, organism-based, Muscle tissue; details: in vivo; procedure, shortened: as §3
Rattus norvegicus [14] = assay: Biodistribution of compound in rat lung after 5 min of administration; assay type: ADME, organism-based; details: in vivo
Procedure, shortened: (§6)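 Rats received the 99mTc complex in normal saline (~12.5 μCi/mL) by lateral tail vein injection at ~25 μCi/kg and were killed by cervical dislocation at the stated time. Tissues were washed with saline, blotted, weighed and γ-counted to give percent injected dose/g. Time-course values are averages of male and female rats.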

Rattus norvegicus [15] = assay: Biodistribution of compound in rat heart after 5 min of administration; assay type: ADME, organism-based; details: in vivo
Procedure, shortened: as §3, with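 “the 99mTc” for “the”, “via” for “through”, “They” for “Rats”, “γ-counted, and the read-out was” for “γ-counted to give”, “dose per g” for “dose/g”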

Rattus norvegicus [16] = assay: Biodistribution of compound in rat blood after 5 min of administration; assay type: ADME, organism-based; details: in vivo
Procedure, shortened: as §3, with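 “the 99mTc” for “the”, “via” for “through”, “They” for “Rats”, “γ-counted, and the read-out was” for “γ-counted to give”, “dose per g” for “dose/g”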

Rattus norvegicus [17] = species on record: Rattus norvegicus; assay: as §1; assay type: functional
Procedure, shortened: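 Plasma protein binding was measured in rat plasma samples collected during the rat biodistribution studies, after tail vein injection of the 99mTc complex in saline (~25 μCi/kg).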

Homo sapiens = species on record: Homo sapiens; assay: The compound was tested for the plasma binding in human.; assay type: functional; procedure, shortened: as §4
[18] = The compound was tested for the plasma binding in human; assay type: ADME, cell-free
Procedure, shortened: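 Fresh heparinized human plasma (1.0 mL, obtained daily) was spiked with 0.02 mL test solution and incubated about 15 min. Duplicate samples went through saline-equilibrated Sephadex G-25 desalting columns by centrifugation. Eluate and gel were γ-counted for 1 min or to 1% σ error. % bound = net cpm eluate / net cpm (eluate + gel) × 100.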

[19] = as §5; assay type: ADME, organism-based, Muscle tissue; details: in vivo; procedure, shortened: as §6

| Substance | Plasma binding (Rattus norvegicus [1]) [%] | Dose/g [2] [%] | Dose/g (Rattus norvegicus [3]) [%] | Dose/g (Rattus norvegicus [4]) [%] | Dose/g (Rattus norvegicus [5]) [%] | Dose/g (Rattus norvegicus [6]) [%] | Plasma binding [7] [%] | Dose/g (Rattus norvegicus [8]) [%] | Dose/g (Rattus norvegicus [9]) [%] | Dose/g (Rattus norvegicus [10]) [%] | Dose/g (Rattus norvegicus [13]) [%] | PPB (Rattus norvegicus [17]) [%] | PPB (Homo sapiens) [%] | Dose/g (Rattus norvegicus [11]) [%] | Dose/g (Rattus norvegicus [12]) [%] | Dose/g (Rattus norvegicus [14]) [%] | Dose/g (Rattus norvegicus [15]) [%] | Dose/g (Rattus norvegicus [16]) [%] | Plasma binding [18] [%] | Dose/g [19] [%] |
| --- | --- | --- | --- | --- | --- | --- | --- | --- | --- | --- | --- | --- | --- | --- | --- | --- | --- | --- | --- | --- |
| BIS(DODECAHYDROTRIPHENYLENE) TECHNETIUM | 34 | 0.55 | 12 | 0.16 | 1 | 1 | 84 | 0.02 | 2.6 |  |  |  |  |  |  |  |  |  |  |  |
| BIS(INDAN)TECHNETIUM | 6.8 |  | 11 | 0.077 | 0.98 | 1.7 | 17 |  | 1.1 | 0.23 |  |  |  |  |  |  |  |  |  |  |
| BIS(PENTAMETHYLBENZENE) TECHNETIUM | 57 | 0.66 | 5.5 | 0.14 | 1.6 | 0.45 | 55 | 0.02 | 3.5 |  |  |  |  |  |  |  |  |  |  |  |
| BIS(TOLUENE)TECHNETIUM [listing 2 of 2 here] |  |  |  |  |  |  |  |  |  |  |  | 8.9 | 11 |  |  |  |  |  |  |  |
| Bis(1,1,4,6,7-pentamethylindane)technetium | 81 | 0.56 | 5 | 0.49 | 2.5 | 1.2 | 95 | 0.06 | 3.3 |  |  |  |  |  |  |  |  |  |  |  |
| Bis(1,2,3,4-tetrahydronaphthalene)technetium | 5.8 |  | 9.1 | 0.24 | 1 | 0.65 | 51 |  | 2.6 | 0.51 |  |  |  |  |  |  |  |  |  |  |
| Bis(1,2,3,5-tetramethylbenzene)technetium |  |  |  |  |  |  |  |  |  |  |  | 21 | 36 |  |  |  |  |  |  |  |
| Bis(1,2,4,5-tetramethylbenzene)technetium | 18 | 0.72 | 9.8 | 0.28 | 1.3 | 0.9 | 42 | 0.02 | 2.3 |  |  |  |  |  |  |  |  |  |  |  |
| Bis(1,2,4-trimethylbenzene)technetium | 12 |  |  |  |  |  |  |  |  |  | 0.32 |  |  | 7 | 0.8 | 0.78 | 1.4 | 0.38 | 20 |  |
| Bis(1,2-diethylbenzene)technetium | 21 | 0.58 | 7.8 | 0.1 | 1.3 | 0.62 | 84 | 0.03 | 3 |  |  |  |  |  |  |  |  |  |  |  |
| Bis(1,3,5-tri-tert-butylbenzene)technetium | 60 | 0.38 | 8 | 0.49 | 1.3 | 2 | 81 | 0.04 | 1 |  |  |  |  |  |  |  |  |  |  |  |
| Bis(1-methyl-(2-propyl)benzene)technetium | 27 |  | 5 | 0.16 | 1.1 | 0.42 | 75 |  | 2.5 | 0.56 |  |  |  |  |  |  |  |  |  |  |
| Bis(m-xylene)technetium |  |  |  |  |  |  |  |  |  |  |  |  |  | 8 | 2 | 0.59 | 0.47 | 0.1 |  | 0.17 |
| Bis(toluene)technetium [listing 1 of 2 here] |  |  |  |  |  |  |  |  |  |  |  |  |  | 3.4 | 2.6 | 0.51 | 0.22 | 0.2 |  | 0.069 |
| Bis(toluene)technetium [listing 2 of 2 here] |  |  |  |  |  |  |  |  |  |  |  | 8.9 | 11 |  |  |  |  |  |  |  |

The next lines start with results.

| Plasma binding (Rattus norvegicus [1]) [%] | Dose/g [2] [%] | Dose/g (Rattus norvegicus [3]) [%] | Dose/g (Rattus norvegicus [4]) [%] | Dose/g (Rattus norvegicus [5]) [%] | Dose/g (Rattus norvegicus [6]) [%] | Plasma binding [7] [%] | Dose/g (Rattus norvegicus [8]) [%] | Dose/g (Rattus norvegicus [9]) [%] | Dose/g (Rattus norvegicus [10]) [%] | Dose/g (Rattus norvegicus [13]) [%] | PPB (Rattus norvegicus [17]) [%] | PPB (Homo sapiens) [%] | Substance | Dose/g (Rattus norvegicus [11]) [%] | Dose/g (Rattus norvegicus [12]) [%] | Dose/g (Rattus norvegicus [14]) [%] | Dose/g (Rattus norvegicus [15]) [%] | Dose/g (Rattus norvegicus [16]) [%] | Plasma binding [18] [%] | Dose/g [19] [%] |
| --- | --- | --- | --- | --- | --- | --- | --- | --- | --- | --- | --- | --- | --- | --- | --- | --- | --- | --- | --- | --- |
| 50 | 0.33 | 10 | 0.4 | 5.7 | 8.4 | 84 | 0.06 | 1.3 |  |  |  |  | BIS(HEXAETHYLBENZENE) TECHNETIUM |  |  |  |  |  |  |  |
| 57 | 0.55 | 6.2 | 0.16 | 1.2 | 0.79 | 72 | 0.03 | 3 |  |  |  |  | BIS(HEXAMETHYLBENZENE)TECHNETIUM |  |  |  |  |  |  |  |
| 27 |  | 6 | 0.23 | 1.4 | 0.45 | 90 |  | 4 | 0.82 |  |  |  | BIS(TETRAHYDROACENAPHTHENE) TECHNETIUM |  |  |  |  |  |  |  |
|  |  |  |  |  |  |  |  |  |  | 0.069 |  |  | BIS(TOLUENE)TECHNETIUM [listing 1 of 2 here] | 3.4 | 2.6 | 0.51 | 0.22 | 0.2 |  |  |
| 23 | 0.49 | 9.3 | 0.09 | 1 | 1 | 27 | 0.02 | 1.5 |  |  |  |  | BIS(TRINDAN) TECHNETIUM |  |  |  |  |  |  |  |
| 75 | 0.66 | 6.4 | 0.35 | 1.5 | 0.73 | 94 | 0.04 | 3.4 |  |  |  |  | Bis(1,1,4,6-tetramethylindane)technetium |  |  |  |  |  |  |  |
| 32 | 0.48 | 9.1 | 0.16 | 0.9 | 0.79 | 35 | 0.02 | 1.8 |  |  |  |  | Bis(1,2,3,4,5,6,7,8-octahydroanthracene)technetium |  |  |  |  |  |  |  |
| 22 |  | 8.2 | 0.094 | 1.1 | 0.73 | 46 |  | 2.4 | 0.66 |  |  |  | Bis(1,2,3,4-tetramethylbenzene)technetium |  |  |  |  |  |  |  |
| 6.6 |  |  |  |  |  |  |  |  |  | 0.27 |  |  | Bis(1,2,3-trimethylbenzene)technetium | 9 | 1 | 0.66 | 1 | 0.13 | 24 |  |
| 48 | 0.63 | 7.3 | 0.24 | 1.1 | 1.4 | 83 | 0.04 | 2.8 |  |  |  |  | Bis(1,3,5-triethylbenzene)technetium |  |  |  |  |  |  |  |
| 19 | 0.64 | 5.1 | 0.09 | 1.2 | 0.46 | 64 | 0.03 | 2.8 |  |  |  |  | Bis(1,3-diethylbenzene)technetium |  |  |  |  |  |  |  |
| 16 | 0.66 | 5.4 | 0.13 | 1.4 | 0.58 | 60 | 0.03 | 3.8 |  |  |  |  | Bis(1,4-diethylbenzene)technetium |  |  |  |  |  |  |  |
| 54 | 0.42 | 8.4 | 0.12 | 1.4 | 0.66 | 57 | 0.03 | 3.6 |  |  |  |  | Bis(4,6-dimethylindane)technetium |  |  |  |  |  |  |  |
| 18 |  | 6.5 | 0.18 | 1.3 | 0.38 | 80 |  | 3.2 | 0.7 |  |  |  | Bis(5-isopropyl-m-xylene)technetium |  |  |  |  |  |  |  |
